According to ChEMBL document CHEMBL1255219, “Discovery of a β-d-2'-deoxy-2'-α-fluoro-2'-β-C-methyluridine nucleotide prodrug (PSI-7977) for the treatment of hepatitis C virus” (J Med Chem, 2010):

How the values were obtained:
[1] = Tmax in cynomolgus monkey plasma at 50 mg/kg, po qd for 4 days; assay type: ADME, organism-based, Macaca fascicularis; set-up: dose 50 mg/kg, route oral
Method in brief: (§1)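 Oral gavage (dog gastric, monkey nasogastric), 50 mg/kg in 20% w/v hydroxypropyl-β-cyclodextrin in water, 2.5 mL/kg, once daily for 4 consecutive days. Blood sampled into K2EDTA at 1, 2, 4, 6, 12 and 24 h postdose on day 3. Prodrug in plasma quantified by LC/MS/MS, noncompartmental analysis.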

CCRF-CEM [2] = assay: Cytotoxicity against human CEM cells at 100 uM; assay type: cell-based
Method in brief: (§2)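 Huh7, HepG2 and BxPC3 cells at 2 × 10^3 per well, CEM at 5 × 10^3 per well. Compound serially diluted from 100 μM, 8 days at 37 °C. MTS added for 2 h, absorbance read at 490 nm with medium-only blanks. CC50 taken relative to untreated cells.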

Canis familiaris [3] = assay: Metabolic stability in dog liver assessed as prodrug level at 50 mg/kg, po; assay type: ADME, organism-based, Canis lupus familiaris; set-up: dose 50 mg/kg, route oral; settings: in vivo
Method in brief: (§3)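 Dogs and cynomolgus monkeys gavaged once daily with 50 mg/kg in 20% w/v hydroxypropyl-β-cyclodextrin for 4 days. At 4 h postdose on day 4, under pentobarbital, the liver was perfused with ice-cold saline via a portal cannula. Five lobe samples were snap-frozen and homogenized in 3 volumes of cold 70% methanol with 20 mM EDTA/EGTA. Prodrug and triphosphate measured by LC/MS/MS.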

Canis familiaris [4] = assay: Metabolic stability in dog liver assessed as 2'-F-2'-C-Methyluridine-5''-triphosphate level at 50 mg/kg, po; assay type: ADME, organism-based, Canis lupus familiaris; set-up: dose 50 mg/kg, route oral; settings: in vivo; method in brief: as §3
Rattus norvegicus [5] = assay: Toxicity in rat assessed as change in liver weight at 50 to 1800 mg/kg, po after 14 days; assay type: organism-based; set-up: dose 50-1800 mg/kg, route oral; settings: in vivo, 336 h
Method in brief: (§4)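 Rats (CD SD, 4–5 weeks, 76–100 g) given a single oral dose of 50, 300 or 1800 mg/kg, or vehicle (30% PEG400/30% Tween 20/20% corn oil/20% water). Observed daily for 14 days with daily body weights. Necropsy on day 15 with macroscopic examination and liver and paired kidney weights.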

Rattus norvegicus [6] = assay: Toxicity in rat assessed as change in kidney weight at 50 to 1800 mg/kg, po after 14 days; assay type: organism-based; set-up: dose 50-1800 mg/kg, route oral; settings: in vivo, 336 h; method in brief: as §4
[7] = Tmax in dog plasma at 50 mg/kg, po qd for 4 days; assay type: ADME, organism-based, Canis lupus familiaris; set-up: dose 50 mg/kg, route oral; method in brief: as §1
Rattus norvegicus [8] = assay: Cmax in rat liver assessed as 2'-F-2'-C-Methyluridine-5''-TP level at 50 mg/kg, po; assay type: ADME, organism-based; set-up: dose 50 mg/kg, route oral; settings: in vivo
Method in brief: (§5)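 Rats given a single oral gavage dose of 50 mg/kg in 0.5% carboxymethylcellulose sodium, 5 mL/kg. Livers taken at 0.5, 1, 2, 4, 6 and 12 h after CO2 sacrifice and ice-cold saline perfusion, then snap-frozen. Homogenized in 3 volumes of cold 70% methanol with 20 mM EDTA/EGTA. Triphosphate measured by LC/MS/MS (ESI, MRM negative mode), noncompartmental analysis.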

Homo sapiens = species on record: Homo sapiens; assay: Half life in human plasma at 100 uM
[9] = Half life in human liver S9 fraction at 100 uM; assay type: ADME, subcellular
Method in brief: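 Compound at 100 μM in 50 mM K2HPO4 pH 7.4 with 5 mM MgCl2. Started with 4 mg/mL human liver S9 at 37 °C. Samples at 0–24 h quenched with acetonitrile. Parent remaining measured by LC/MS/MS peak area relative to 0 h, and half-life calculated.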

Hepatitis C virus [10] = assay: Antiviral activity against HCV infected in human clone A cells assessed as inhibition of cellular rRNA replication at 50 uM; assay type: functional, Hepacivirus hominis
Rattus norvegicus [11] = assay: Tmax in rat liver assessed as 2'-F-2'-C-Methyluridine-5''-TP level at 50 mg/kg, po; assay type: ADME, organism-based; set-up: dose 50 mg/kg, route oral; settings: in vivo; method in brief: as §5
HepG2 = assay: Cytotoxicity against human HepG2 cells at 100 uM; assay type: cell-based; settings: hepg2, 100 µM; method in brief: as §2
Hepatitis C virus [12] = assay: Antiviral activity against HCV infected in human clone A cells; assay type: functional, Hepacivirus hominis; settings: Hepatitis C virus
Method in brief: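 Clone A replicon cells seeded at 1500 cells/well. Compounds serially diluted in G418-free culture medium and added, then incubated 4 days at 37 °C in 5% CO2. HCV RNA quantified by real-time RT-PCR as ΔCt relative to the mean no-drug control.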

[13] = Permeability by PAMPA assay; assay type: ADME; settings: read-out: permeability
Method in brief: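 PAMPA with a lecithin-in-dodecane (20 mg/mL) coated filter donor. Donor held 200 μg/mL compound in PBS pH 7.4 with 2% DMSO; acceptor held PBS with 2% DMSO. Left 24 h. Donor and acceptor concentrations measured by LC/MS/MS (MRM), and Pe calculated from concentrations, volumes, filter area and time.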

[14] = Cytotoxicity against human erythroid progenitor cells after 14 to 16 days
[15] = Cytotoxicity against HuH7 cells at 100 uM; assay type: cell-based; settings: human, huh-7, 100 µM; method in brief: as §2
Rattus norvegicus [16] = assay: AUC (0 to infinity) in rat liver assessed as 2'-F-2'-C-Methyluridine-5''-TP level at 50 mg/kg, po; assay type: ADME, organism-based; set-up: time infinity, dose 50 mg/kg, route oral; settings: in vivo; method in brief: as §5
[17] = Half life in simulated gastric fluid at pH 1.2 at 50 ug/mL; assay type: physicochemical
Method in brief: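 Compound at 50 μg/mL in simulated gastric fluid (pH 1.2) or simulated intestinal fluid (pH 7.5), 37 °C, 20 h. Injected by reverse-phase HPLC every 2 h, peak area at 260 nm. Percent parent remaining relative to 0 h, giving half-life.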

[18] = Half life in simulated intestinal fluid of pH 7.5 at 50 ug/mL; assay type: physicochemical
Method in brief: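 Compound at 50 μg/mL in simulated gastric fluid (pH 1.2) or simulated intestinal fluid (pH 7.5), 37 °C, 20 h. Injected by reverse-phase HPLC every 2 h, peak area at 260 nm.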

[19] = Cmax in cynomolgus monkey plasma at 50 mg/kg, po qd for 4 days; assay type: ADME, organism-based, Macaca fascicularis; set-up: dose 50 mg/kg, route oral; method in brief: as §1
Rattus norvegicus [20] = assay: Toxicity in rat assessed as change in macroscopic pathology at 50 to 1800 mg/kg, po after 14 days; assay type: organism-based; set-up: dose 50-1800 mg/kg, route oral; settings: in vivo, 336 h; method in brief: as §4
Rattus norvegicus [21] = assay: AUC (0 to t) in rat liver assessed as 2'-F-2'-C-Methyluridine-5''-TP level at 50 mg/kg, po; assay type: ADME, organism-based; set-up: dose 50 mg/kg, route oral; settings: in vivo; method in brief: as §5
[22] = Cytotoxicity against human BxPC3 cells at 100 uM; assay type: cell-based; settings: bxpc-3, 100 µM; method in brief: as §2
Cynomolgus monkey = assay: Metabolic stability in cynomolgus monkey liver assessed as prodrug level at 50 mg/kg, po; assay type: ADME, organism-based, Macaca fascicularis; set-up: dose 50 mg/kg, route oral; settings: in vivo; method in brief: as §3
[23] = Cytotoxicity against human myeloid progenitor cells after 14 to 16 days
Rattus norvegicus [24] = assay: Toxicity in rat assessed as change in body weight at 50 to 1800 mg/kg, po after 14 days; assay type: organism-based; set-up: dose 50-1800 mg/kg, route oral; settings: in vivo, 336 h; method in brief: as §4
[25] = AUC (0 to t) in dog plasma at 50 mg/kg, po qd for 4 days; assay type: ADME, organism-based, Canis lupus familiaris; set-up: dose 50 mg/kg, route oral; method in brief: as §1
[26] = Cmax in dog plasma at 50 mg/kg, po qd for 4 days; assay type: ADME, organism-based, Canis lupus familiaris; set-up: dose 50 mg/kg, route oral; method in brief: as §1
Rattus norvegicus [27] = assay: Toxicity in rat assessed as mortality at 50 to 1800 mg/kg, po after 14 days; assay type: organism-based; set-up: dose 50-1800 mg/kg, route oral; settings: in vivo, 336 h; method in brief: as §4
[28] = AUC (0 to infinity) in dog plasma at 50 mg/kg, po qd for 4 days; assay type: ADME, organism-based, Canis lupus familiaris; set-up: time infinity, dose 50 mg/kg, route oral; method in brief: as §1
Hepatitis C virus [29] = assay: Antiviral activity against HCV infected in human ET-lunet cells; assay type: functional, Hepacivirus hominis
Method in brief: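 ET-lunet replicon cells seeded at 3000 cells/well. Compounds serially diluted in culture medium without G418 and added to cells, which were incubated 4 days at 37 °C in 5% CO2. HCV RNA replication measured by quantitative real-time RT-PCR as ΔCt against the mean no-drug control threshold cycle. EC90, the concentration giving 90% inhibition, was calculated.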

CCRF-CEM [30] = assay: Cytotoxicity against human CEM cells assessed as inhibition of mitochondrial DNA up to 100 uM; assay type: cell-based
Method in brief: (§6)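 CEM or HepG2 cells at 1 × 10^4 per well, compound serially diluted from 100 μM, 14 days at 37 °C, 5% CO2. Medium with compound renewed on days 7 and 11. Total DNA extracted; mitochondrial COXII DNA and rDNA measured by multiplex quantitative PCR. ΔCt converted to log reduction, inhibition relative to untreated cells, and the 90% inhibitory concentration reported.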

[31] = system: Hepatitis C virus NS5B S96T/N142T mutant; assay: Antiviral activity against HCV expressing NS5B polymerase S96T/N142T mutation infected in human ET-lunet cells
CCRF-CEM [32] = assay: Cytotoxicity against human CEM cells assessed as inhibition of ribosomal DNA up to 100 uM; assay type: cell-based; method in brief: as §6
Hepatitis C virus [33] = assay: Antiviral activity against HCV expressing NS5B polymerase S282T mutation infected in clone A cells; assay type: functional, Hepacivirus hominis
Method in brief: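 Replicon cells seeded at 1500 (clone A) or 3000 (ET-lunet) per well. Serially diluted compound added in medium without G418, 4 days at 37 °C, 5% CO2. HCV RNA measured by real-time RT-PCR as ΔCt versus no-drug control. EC90 calculated; fold change of S282T mutant versus wild-type replicon EC90. At least three independent experiments.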

SMILES: C[C@H](NP(=O)(OC[C@H]1O[C@@H](n2ccc(=O)[nH]c2=O)[C@](C)(F)[C@@H]1O)Oc1ccc(F)cc1)C(=O)OC1CCCCC1 (some centres not stated)
- Tmax [1]: 6 h
- Activity (CCRF-CEM [2]): Non-toxic
- Drug uptake (Canis familiaris [3]): 8.72 ng/g
- Drug uptake (Canis familiaris [4]): 476 ng/g
- Activity (Rattus norvegicus [5]): Non-toxic
- Activity (Rattus norvegicus [6]): Non-toxic
- Tmax [7]: 0.25 h
- Cmax (Rattus norvegicus [8]): 716 ng/g
- half-life at 100 µM (Homo sapiens): > 24 h
- half-life at 100 µM [9]: 0.18 h
- inhibition at 50 µM (Hepatitis C virus [10]): 52.1%
- Tmax (Rattus norvegicus [11]): 4 h
- Activity (HepG2): Non-toxic
- EC90 (Hepatitis C virus [12]): 0.04 µM
- Papp [13]: 0.488 ×10⁻⁶ cm/s
- IC50 [14]: 37 µM
- Activity [15]: Non-toxic
- AUC (Rattus norvegicus [16]): 9888 ng·h/g
- half-life at 50 ug/mL [17]: 20 h
- half-life at 50 ug/mL [18]: > 20 h
- Cmax [19]: 1.8 ng/mL
- Activity (Rattus norvegicus [20]): Non-toxic
- AUC (Rattus norvegicus [21]): 8937 ng·h/g
- Activity [22]: Non-toxic
- Drug uptake (Cynomolgus monkey): 13 ng/g
- IC50 [23]: 30 µM
- Activity (Rattus norvegicus [24]): Non-toxic
- AUC(0-t) at 96 h [25]: 54 ng·h/mL
- Cmax [26]: 36 ng/mL
- Activity (Rattus norvegicus [27]): Non-toxic
- AUC(0-inf) [28]: 62 ng·h/mL

SMILES: CC(C)OC(=O)[C@H](C)N[P@@](=O)(OC[C@H]1O[C@@H](n2ccc(=O)[nH]c2=O)[C@](C)(F)[C@@H]1O)Oc1ccccc1
- EC90 (Hepatitis C virus [29]): 3.3 µM
- EC90 (Hepatitis C virus [12]): 7.5 µM
- Activity (CCRF-CEM [30]): Non-toxic
- EC90 [31]: 1.3 µM
- Activity (CCRF-CEM [32]): Non-toxic
- EC90 (Hepatitis C virus [33]): > 100 µM
